# Screening data as filed in PubChem.
# Sampled rows, rich in hits. Any-hit rate of the full collection: about 0.64%.
# TNAP inh hiacc = human TNAP enzyme inhibitors, primary screen, biochemical, luminescent, high phosphate acceptor level, uHTS. purified TNAP, CDP-star luminescence, 1 M DEA. Alkaline phosphatase, tissue-nonspecific isozyme (Homo sapiens), P05186. 200,000 compounds, 0.03% hits. inhibition, % at 20 µM;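 active = over 50% inhibition of tissue-nonspecific alkaline phosphatase at 20 µM in the single-dose screen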;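 also: plate controls were DMSO wells for no effect and EDTA-quenched wells as full inhibition for full effect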
# Target sequence (P05186 whole entry, looked up): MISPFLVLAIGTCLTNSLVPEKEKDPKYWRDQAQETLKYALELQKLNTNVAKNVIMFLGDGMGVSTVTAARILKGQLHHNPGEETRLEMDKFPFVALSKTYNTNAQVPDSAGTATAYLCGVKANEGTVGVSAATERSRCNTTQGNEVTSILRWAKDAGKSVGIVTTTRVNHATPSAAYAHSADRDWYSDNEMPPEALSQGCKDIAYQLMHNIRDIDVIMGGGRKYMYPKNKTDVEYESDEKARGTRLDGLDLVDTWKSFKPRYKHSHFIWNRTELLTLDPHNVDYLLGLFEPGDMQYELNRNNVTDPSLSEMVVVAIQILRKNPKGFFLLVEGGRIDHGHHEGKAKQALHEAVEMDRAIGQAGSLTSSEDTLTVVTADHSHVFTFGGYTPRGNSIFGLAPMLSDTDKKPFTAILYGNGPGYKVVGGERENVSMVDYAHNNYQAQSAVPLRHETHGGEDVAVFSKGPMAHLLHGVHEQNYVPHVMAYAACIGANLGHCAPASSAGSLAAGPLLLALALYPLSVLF
# PMI activator = activators of human PMI, primary screen, biochemical, fluorescence intensity, near-Km mannose 6-phosphate; purified human PMI, coupled resazurin fluorescence, 20 min; active compounds read high; 1 = vehicle control, 0 substrate-free wells; 190,000 compounds, 0.005% hits; activation factor at 20 µM;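 active = activation factor of 2 or more at 20 µM, relative to plate controls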
# PMI act satM6P = human PMI activators, high substrate, primary screen, biochemical, fluorescence intensity, near-saturating mannose 6-phosphate; 190,000 compounds, 0.34% hits; coupled PMI enzyme assay, resazurin fluorescence, 20 min; active compounds read high; 1 = untreated enzyme, 0 = substrate-free blank; activation factor at 20 µM; Mannose-6-phosphate isomerase (Homo sapiens), P34949;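 active = activation factor of 2 or more at 20 µM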
#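 Material: human phosphomannose isomerase with PGI, G6PDH, diaphorase coupling enzymes. Quantity: 15 ng/mL PMI. Medium: HEPES pH 7.4 buffer with MgCl2 and Tween-20. Reagent: Near-saturating mannose-6-phosphate, 1.0 mM. Compound: 20 µM single dose. Times: enzyme reaction with compound 20 min at room temperature. Detection: resorufin fluorescence at Ex 544/Em 590 nm.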
# TNAP inh noacc = human TNAP enzyme inhibitors, primary screen, biochemical, luminescent, no phosphate acceptor, uHTS; Alkaline phosphatase, tissue-nonspecific isozyme (Homo sapiens), P05186; purified TNAP, CDP-star luminescence, 30 min; inhibition, % at 20 µM; 200,000 compounds, 0.26% hits;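 active = tissue-nonspecific alkaline phosphatase inhibition above about 50% at 20 µM in the single-dose screen, limit read from the data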;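 also: 0% = DMSO negative control and 100% = EDTA positive control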
# TNAP act hiacc = TNAP activators at high phosphate acceptor level, primary screen, biochemical, luminescence, uHTS; AID 1136, 2008; activation factor at 20 µM; purified TNAP, CDP-star luminescence, 1 M DEA, 30 min; active compounds read high; 0 = EDTA background, 1 = DMSO-only activity; 200,000 tested, under 10 active; Alkaline phosphatase, tissue-nonspecific isozyme (Homo sapiens), P05186;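 active = activation factor at least 2 at 20 µM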
#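 Dosing: 20 µM single point. System: human TNAP. Amount: TNAP 1/800 final. Incubation: 30 min, room temperature. Read-out: TNAP activation factor scaled between EDTA and DMSO control wells. Signal: luminescence from CDP-star hydrolysis. Medium: 1 M DEA, pH 9.8, Mg2+, Zn2+. Control set: EDTA negative control, DMSO positive control.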
# Numbers without * were called inactive; . = no result given.
SMILES,TNAP inh hiacc,PMI activator,PMI act satM6P,TNAP inh noacc,TNAP act hiacc
O=C(CSc1ncccc1C(=O)O)c1ccc2ccccc2c1,-4.0,1.2,1.3,-9.7,1
COc1cccc(/C=N/NC(=O)c2cc(C34CC5CC(CC(C5)C3)C4)[nH]n2)c1,5.9,0.9,0.9,85.5*,0.9
COC(=O)c1ccc(CSc2n[nH]c(C)n2)o1,-1.3,0.9,0.9,-3.5,1
CCCCN1C(=O)C2(NNc3ccccc3O2)c2ccccc21 (configuration not stated),5.4,1.6,2.1*,-495.3,0.9
Cc1ccc2nc3sc(C(=O)N4CCOCC4)c(N)c3cc2c1,-3.5,1.5,2*,0.8,1
Cc1nnc(NC(=O)c2oc3c(ccc4ccccc43)c2C)s1,-1.8,1,1,-7.0,1
O=C(O)c1ccccc1/C=N/N1CCN(C2c3ccccc3-c3ccccc32)CC1,-5.9,0.8,0.8,-8.1,1.1
Cc1cc(C)c(C)c(N=Nc2nc3ccccc3n2C)c1C,12.7,0.8,0.8,4.5,0.9
CCOC(=O)c1ccc(N2CCN(C(C)=O)CC2)c(NC(=O)c2cccnc2)c1,-6.9,0.8,1,-10.9,1.1
CC(C)(C)c1ccc(-c2nc(C=O)c3ccccn23)cc1,-3.1,1,1,-8.3,1
CCOC(=O)C(=NC1CCS(=O)(=O)C1)NNc1ccc(Br)cc1 (configuration not stated),2.8,1.6,2.4*,3.9,1
COc1cc(/C=N/NC(=O)c2cc(-c3cccn3C)n[nH]2)cc(OC)c1OC,8.9,0.9,0.9,91.3*,0.9
O=C(CSc1nc2ccccc2s1)Nc1ccc(Cl)c(C(=O)O)c1,3.7,1.4,2.3*,-6.6,1
CC(C)n1c(-c2ccccc2F)n[nH]c1=S,3.3,1,1.1,68.6*,1
CN(C)c1ccc(CNc2nc(-c3ccccc3)nn2S(C)(=O)=O)cc1,-4.6,1,0.9,-8.9,1
O=c1c2ccccc2cnn1Cc1n[nH]c(=S)n1-c1cc(Cl)cc(Cl)c1,6.6,0.9,0.9,61.0*,0.9
O=C(O)c1cccc(N/N=C/c2ccc(F)c(F)c2)c1,-2.1,1.7,2.3*,-5.2,1
Cc1cc(Cl)c2ccccc2n1,-5.9,1.1,1,-6.9,1.1
O=C(Nc1ccc(OC(F)(F)F)cc1)c1[nH]ncc1[N+](=O)[O-],2.7,1.1,1.1,-22.6,1
Cc1nnc2c3cnn(-c4ccc(Cl)cc4)c3ncn12,-5.2,1,1,67.4*,1.1
CC(NC(=O)CCC(=O)c1ccc(F)cc1)C1CC2CCC1C2 (configuration not stated),0.8,1,1,-1.3,1
Cc1ccc2cc3c(N)c(C(=O)N4CC(=O)Nc5ccccc54)sc3nc2c1,-2.4,1.3,2.1*,0.2,1
Nc1nc(Cl)cc(N2CCCC2)n1,-4.1,0.7,0.5,-8.0,1
CC(C)(C)c1nc2ccccc2c2nnc(SCC(=O)Nc3nccs3)n12,-2.1,0.9,1,4.0,1
CN(C)c1ccc(/C=C/c2ccc3ccccc3[n+]2C)cc1,56.8*,0.7,1,56.9*,0.4
SMILES,TNAP inh hiacc,PMI activator,PMI act satM6P,TNAP inh noacc,TNAP act hiacc
N#Cc1c(NC(=S)NC(=O)c2ccccc2)sc2c1CCN(CCc1ccccc1)C2,12.3,1.6,2.2*,9.6,0.9
COc1ccc(-c2[nH]ncc2CNCCn2cccn2)c(F)c1,-4.5,1,1.1,85.3*,1
Cc1ccc(NC(=O)C2CCN(S(=O)(=O)c3cnc[nH]3)CC2)nc1,-3.7,1,1,-7.3,1
COc1cc(C(=O)Nc2nc(OC)c(-c3ccccc3)c(OC)n2)cc(OC)c1OC,-4.0,1,0.9,-8.5,1
CSC1=NC(C(Cl)(Cl)Cl)N=C(c2ccc(C)cc2)N1 (configuration not stated),-0.4,1.9,2.3*,-6.5,1
COc1ccc(/C=C2\CC/C(=C\c3ccc(OC)c(OC)c3)C2=O)cc1OC,-0.6,0.7,0.8,-13.8,1
N#CC1=C(N)Oc2n[nH]c(-c3cccs3)c2C1C1CCCCC1 (configuration not stated),-2.5,0.9,1,22.6,1
O=C(CSc1n[nH]c(-c2ccccc2Br)n1)NC(=O)NCc1ccco1,0.1,0.9,0.9,82.2*,1
Cc1ccc([N+](=O)[O-])cc1NCC(=O)NN,-0.5,1,0.9,78.7*,1
O=C1C2CC=CCC2C(=O)N1Cc1ccccc1 (configuration not stated),-2.7,1,1,-9.2,1
CCOC(=O)c1cc2c(=O)n3ccccc3nc2n(CCCOC)c1=NC(=O)c1cccnc1,-6.3,1.7,2*,-12.7,1.1
Cc1nn(C)cc1CN1CCCC(C(=O)c2ccc(-c3ccccc3)cc2)C1 (configuration not stated),-3.1,0.8,0.9,-3.5,1
Cc1n[nH]c(C)c1S(=O)(=O)N1CCN(C(=O)c2ccco2)CC1,-2.7,1,1,60.5*,1
O=C(CCN1C(=O)S/C(=C/c2ccc(Cl)cc2)C1=O)N1CCOCC1,4.3,0.9,1,-14.0,1
O=C1/C(=C/c2ccc(O)cc2)SC(=S)N1Cc1cccnc1,63.2*,0.9,0.9,11.0,0.4
COc1cccc(/C=N/NC(=O)c2cc(-c3cccn3C)n[nH]2)c1,7.0,0.9,0.9,94.0*,0.9
Fc1ccc(/C=C2\CCCC3=C2Nc2ncnn2C3c2ccc(F)cc2)cc1 (configuration not stated),2.9,1.1,1,11.6,1
Nc1ccccc1SCc1cn2ccccc2n1,-5.5,1.1,1,-13.2,1.1
Cc1c(C(C)(C)C)c(C=S)n2ccccc12,-5.1,1.6,2*,14.5,1.1
O=C(c1ccccc1)c1c[nH]c(C(=O)NCc2cccnc2)c1,-3.8,1.1,0.9,-9.4,1
O=C(CSc1ncccc1C(=O)O)c1cccc(C(F)(F)F)c1,-0.6,1.7,2.2*,-11.9,1
CSc1ccc(/C=N/Nc2ccc(Cl)c(C(=O)O)c2)cc1,-3.7,1.7,2.4*,-16.4,1
Cc1ccc(-c2nc(SCC(=O)c3c(N)n(C)c(=O)n(C)c3=O)n[nH]2)cc1,8.3,1.1,1.1,88.0*,0.9
Cc1cc(C)c2nc(SC3CCOC3=O)cc(C)c2c1 (configuration not stated),-3.4,1.5,2.5*,-7.4,1
